Tested on: MS2 coat protein
Experiment: apparent Kd, MS2 coat protein; higher = weaker binding; RNA-MaP array; FMN 200 µM where present
Summary of the method: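 On Illumina sequencing-chip clusters, designs were transcribed by stalled E. coli RNA polymerase and titrated with SNAP-549-labelled MS2 coat protein (0.7 or 1.5 nM, doubling to 3 µM), without and then with constant ligand, in 100 mM Tris-HCl pH 7.5, 80 mM KCl, 4 mM MgCl2, BSA, DTT, yeast tRNA and Tween-20. Apparent Kd is the median of filtered per-cluster curve fits to green signal normalised to red-channel RNA signal and control-cluster median Fmax.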

[1] = designed as: OFF switch for flavin mononucleotide, no ligand
[2] = ligand present: flavin mononucleotide, designed as: OFF switch for flavin mononucleotide
[3] = designed as: ON switch for flavin mononucleotide, no ligand
[4] = ligand present: flavin mononucleotide, designed as: ON switch for flavin mononucleotide

| Sequence | apparent Kd [1] [nM] | apparent Kd [2] [nM] | apparent Kd [3] [nM] | apparent Kd [4] [nM] |
| --- | --- | --- | --- | --- |
| AUACUCGUUGUGAGGAUAUCGUUUUCGUCACGGAUCGAGAAGGCACAUGAGGAUCACCCAUGUUUGACGUGAAU | 17.1 | 44.3 |  |  |
| UUAUUUAUGCAAGGAUAUCAUUAAUUUUUACGUCCUACAUGAGGAUCACCCAUGUUUAGUUUAUUUGAGAAGGUGCAUUGUCUG |  |  | 38.4 | 27.6 |
| UUGUUUCGUCAUUAACAUGAGGAUCACCCAUGUAUCGACUCAAAGGAUAUAUAUGCUUGUUUGCAAUAGAAGGUUGAUUGUUGU |  |  | 27.9 | 26.5 |
| AAAACAUGAGGAUCACCCAUGUUAAGAUCGGUCAAUAGAAGUGAGGAUAUACGAAGUUAAGGCUGGUAGAAGGCACUGGGUACA |  |  | 43.5 | 37.1 |
| UCAUGAAGGGCAGGAUAUGGACAUGAGGAUCACCCAUGUACAUGGGAUUAUAUACUGAAUUUAUACUAGAAGGGUUACAUAAAU | 31 | 18.1 |  |  |
| AUUACAAUUGUAUACAUGAGGAUCACCCAUGUCAAAAGUCAUGAGGAUAUGGUAUUGUAGUUAUUCCAGAAGGCAUAAAGCUAA |  |  | 29.2 | 16.4 |
| UGCCGUUGAGGAUAUACAUUGAAUAAGAUUCAUGUAAAACUACAUGAGGAUCACCCAUGUAGAAGGCAAUGGCU | 18.3 | 29.6 |  |  |
| AGAAAACAUGAGGAUCACCCAUGUGAGGAUAUCGAUGUCCAGGGCCUGGUGCGGGACUCGAGAAGGCACUGGGA | 59.9 | 86.9 |  |  |
| AGAUGGCGAGGAUAUACAUGAGGAUCACCCAUGUGAGAUAAAUAAGUGAGGAAGAAAAGUAGAAGGCGCUGUCA | 81.3 | 387 |  |  |
| UGUCGGAGCAGAGGAUAUUACAUGAGGAUCACCCAUGUCUGAACCAAUAGCUGGAAACAGCAAUGUAAGAAGGCUGCUCCGACA | 154 | 432 |  |  |
| AUUAUGACCGAGUUAUACCUCUAAACAUGAGGAUCACCCAUGUAGGAUAUCAGCACGAUAAGUGCUGAGAAGGACAUCUCGGUC | 17.2 | 27 |  |  |
| UGGUGCUAGGGAGGAUAUGGGAAGAUACAUGAGGAUCACCCAUGUUUAAGAAUGCCGAGAGGCAACUAGAAGGCCCUAGUACCU |  |  | 457 | 20.9 |
| GCACGGUAUGUAGGAUAUGCAUAGCAUUGCUAUGCAGAAGGACAUGAGGAUCACCCAUGUAUGUAUUCCAUAUAUUUCCCGUGC | 5.55 | 5.87 |  |  |
| AGGUAAGACUUAAUUGUGCUGGUGAGAAGGCUACUGGUUGUGGUCUACAUGAGGAUCACCCAUGUUGAGGAUAUCAUCGGUAUC | 606 | 72.7 |  |  |
| AGUGUCAUCCAGAAGGCCUCAUGACAUGAGGAUCACCCAUGUUAUCAUGGGAGGAUAUGGAUGAUACAGCUACGUUUCGUAGCA |  |  | 90.5 | 25.4 |
| UCAGAGGCUGACAUGAGGAUCACCCAUGUUAGAUUGUUAUGUCAGGAUAUUAUCUGGCAACCAGAUGAGAAGGGACCCUCUGUG |  |  | 22 | 7.67 |
| CACUGUCAUGCAGGAUAUGCAUUGGAUUACAAUGCAGAAGGGCGAUUACAUGAGGAUCACCCAUGUGUAGACAGUGAAGAAGAG |  |  | 165 | 12.7 |
| UUCAUCAAUGAAGGAUAUCUAUAUCCAACAUGAGGAUCACCCAUGUUGAGGAUCACCUAUGUAAAGGAGAAGGUUAAUAUAACU |  |  | 6.83 | 6.32 |
| AUCAGCUCGUGAGGAUAUGCGUCACUGCGUCAGCAGUGUGGUAAGAUCACAUGAGGAUCACCCAUGUAGAAGGCACGAGCUGAU | 34 | 455 |  |  |
| GCUGCGCGAGGAUAUGCGGUUUGUGCUGUGGCCCGUGGCGUACAUGAGGAUCACCCAUGUAGAAGGCGUGUGGG | 26.1 | 28.9 |  |  |
| UGGUACUAGCGAGGAUAUGGGAAGAUACAUGAGGAUCACCCAUGUUUAAGAAUGCCGAGAGGCAACUAGAAGGCCCUAGUACCU |  |  | 456 | 69.4 |
| CCGGUUGGCGCAGGAUAUACAUGAGGAUCACCCAUGUUCAUCAGGAUCACCGAUGAGUUUUUGUUGUAGAAGGGUGGCCCGGCC | 35.2 | 37.2 |  |  |
| UACAUGAGGAUCACCCAUGUUUUGUCGUGUAUGGUAUUUAUCUAGGAUAUCAAUCUAUGUAUUUAUGAGAAGGAGAAUAUUAAU | 41.8 | 37.3 |  |  |
| UUAAAUCAUGUAGGAUAUGCAUGGCGAAGCUACGCAGAAGGACAUGAGGAUCACCCAUGUUAUAGCUACCAAGUUAGGUGGCAA | 99 | 190 |  |  |

| Sequence | apparent Kd [1] [nM] | apparent Kd [2] [nM] | apparent Kd [3] [nM] | apparent Kd [4] [nM] |
| --- | --- | --- | --- | --- |
| GCGUUCUUGUAGAAGGUACUUUCGACAUCUUAUAAACGCUUGACACAUGAGGAUCACCCAUGUUGUAAGGAUAUACAUGAACGC |  |  | 6.61 | 6.41 |
| GGUACCAUCGCAGGAUAUGGUAUCCUUUGGGUACCAGAAGGGUGAUAACAUGAGGAUCACCCAUGUGGUACCGGGCGUGAGCCC |  |  | 29 | 970 |
| AUCAUGUUAGGAUAUACAAGAAAAGAAAAGAAAGAAAAGAAGUAGAAGGAACAUGAGGAUCACCCAUGUAAGAA | 27.3 | 45.4 |  |  |
| UAUAUGUCAGGAUAUUAGUAGUGGACGAAUAAGACUACUGCUGAGAAGGGACAUGAGGAUCACCCAUGUUCCUC | 20.2 | 172 |  |  |
| GACGGUGAUGUAGGAUAUACGCUGGAAUACAGCGUAGAAGGACAUGAGGAUCACCCAUGUAAAGUGUCUCCAAAUAACACCGUC | 31.5 | 90.8 |  |  |
| UAAUCUCAGAUAGGAUAUAUAGGAUAACUUAAGACCUAACAUGAGGAUCACCCAUGUGAUUAUUCGUAGAAGGAUCAUUGAACA |  |  | 259 | 263 |
| AGAAAACAUGAGGAUCACCCAUGUGAGGAUAUCGAUGUCCAAGCCCGGGUGCGGGACUCGAGAAGGCACUUGGG | 55.7 | 36.8 |  |  |
| AUAAAACAAAACCACACAUGAGGAUCACCCAUGUCAAGAUUACAGGAUAUCCAGCAGAGAUGCAUGGAGAAGGGUGAUCCCAAA |  |  | 37.1 | 56.5 |
| GGUGCAUAUGAGAAGGCGAUCAUGAAACAUGAUCGAGGAUAUCAUGUAAACAUGAGGAUCACCCAUGUAUGGGAAAAGUGCACC |  |  | 64.8 | 8.54 |
| UUAGUCAUGUUAGGAUAUCCGAUGCGAAGCGUUGGAGAAGGAACAUGAGGAUCACCCAUGUUCUGCGUCUGAGUACAGAUGCUA | 29.6 | 123 |  |  |
| GGAUGACAAAGUCAUCCUAUUCGAACAUGAGGAUCACCCAUGUAGGAUAUGCUACAGAAACUGUAGCAGAAGGACAUGUGCUUU | 34.1 | 151 |  |  |
| AUAUAUGCCCAGAAGGUGCCAGCGAGAGCUGCACAUGAGGAUCACCCAUGUUGUCGGUGACGACGCAAGGAUAUGGGCAUAUAU |  |  | 24.5 | 7.26 |
| GUCAGCUCGUGAGGAUAUACAACACUGCUUCAGCAGUGUAUUAAGAUCACAUGAGGAUCACCCAUGUAGAAGGCACGAGCUGAU | 13.8 | 242 |  |  |
| AAAAUAAGAACAGGAUAUGUGGGUUCGAAGAGCAAAACUCUCCACAUGAGGAUCACCCAUGUGCCACAGAAGGGUUCGGGUGAU |  |  | 66.9 | 12.4 |
| GCAGCGUAUGUAGGAUAUCGGUCAGUUUCUGAUCGAGAAGGACAUGAGGAUCACCCAUGUAUAUUCUAGCGUGAGCUAGGCUGC | 18.2 | 25.5 |  |  |
| CGAUAAAGCUGAGGAUAUGAGAAUAGAAAGAAAUCAGAAGGCAGACAUGAGGAUCACCCAUGUGAGUUCUCGAGAUUAGAUAUU | 25.2 | 60.6 |  |  |
| ACAUGAGGAUCACCCAUGUUGAAUGAGGAUAUUUGACUGCGCAUGAGGUUCUCCCAUGUUCAACCGGAGAAGGUAUUAAUAAUU |  |  | 267 | 160 |
| UCAUAAGAACAAGGAUAUCAAUAAAAUAUAAAUGCUACAUGAGGAUCACCCAUGUUUUAGCAUGGUGAGAAGGUGUAUUUACGG |  |  | 67.8 | 42.5 |
| UUAGAGAAGGAGGAUAUGCUGUUCUGUCACGUAGCAGAAGGCCUUACAUGAGGAUCACCCAUGUUGAUCCCAGU | 618 | 576 |  |  |
| GGAAAUCAUGUAGGAUAUGCAUGGCGAAGCUACGCAGAAGGACAUGAGGAUCACCCAUGUUCUGGCUACCGAGUUCGGUGGCAA | 22.5 | 104 |  |  |
| GGAUAGGACAGAGGAUAUACGUGCUAGAGAUACUAGCACAAUUUCCUCACAUGAGGAUCACCCAUGUAGAAGGCUGUCCUAUCG | 6.08 | 26.3 |  |  |
| ACGGUGGUCACAGGAUAUCCGGCCCGCGUGGCCGGAGAAGGGUGACUCAGAACCACAUGAGGAUCACCCAUGUGCCUUGCCGUA |  |  | 102 | 35.5 |
| CCUGUCGUAUGAGGAUAUGGUCAGCUUUGCUGACCAGAAGGCAUGUCAAUAGACAUGAGGAUCACCCAUGUAGUAAAGACAGGA |  |  | 381 | 40.1 |

— the EternaBench riboswitch data
